# Sampled rows, rich in hits. Any-hit rate of the full collection: about 29%.
# Ecoli tolC: blocks growth of E. coli BW25113 tolC mutant; hit rate 2.2% among 65,000; growth inhibition, % at 10 µM (by protocol); OD615; AID 573;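 active = growth inhibition at or above a cutoff equal to the mean over every tested compound plus 3 SD, cut at about 60% in these data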;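 also: growth measured after 20 h incubation at 37 °C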
#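 Test system: E. coli BW25113 ΔtolC::kan bacteria; incubation: 37 °C, 20 h exposure; medium: LB broth supplemented with 50 µg/mL kanamycin; read-out basis: percent growth inhibition; signal: A615 absorbance measurement; compound: 10 µM final, single dose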
# E coli WT exp: blocks growth of wild type E. coli BW25113. OD600 absorbance. growth inhibition, % at 100 µM. hit rate 0.15% among 98,000;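 active = growth inhibition above about 50% at one test dose, limit read from the data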;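 also: growth measured after 20 h incubation at 37 °C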
# CYP2C19 inhib: inhibitors of human CYP2C19. inhibition, % at 5 µM. CYP2C19 Supersomes, luciferin-H EGE luminescence, 30 min. P33261. hit rate 21% among 96,000;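 active = CYP2C19 inhibition above a set limit at 5 µM in the primary screen, cut at about 50% in these data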;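 also: plate controls were negative control wells for no effect and 2.5 mM tranylcypromine positive control for full effect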
# CYP2C19 act: increases human CYP2C19 enzyme activity. activation factor at 5 µM. 96,000 tested, under 10 active. P33261. recombinant CYP2C19, luciferin-H EGE luminescence; hits give high values; 0 = fully inhibited enzyme, 1 = untreated enzyme;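 active = activation factor of at least 2 at 5 µM in the primary screen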;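 also: 0 = wells with 2.5 mM tranylcypromine and 1 = vehicle-only wells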
# CYP2C9 inh: inhibitors of human CYP2C9; P11712; CYP2C9 Supersomes, luciferin-H conversion, luminescence; inhibition, % at 5 µM; hit rate 20% among 96,000;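 active = blocking of liver enzyme CYP2C9 beyond about 50% at 5 µM, limit read from the data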
# Target sequence (P11712 whole entry, looked up): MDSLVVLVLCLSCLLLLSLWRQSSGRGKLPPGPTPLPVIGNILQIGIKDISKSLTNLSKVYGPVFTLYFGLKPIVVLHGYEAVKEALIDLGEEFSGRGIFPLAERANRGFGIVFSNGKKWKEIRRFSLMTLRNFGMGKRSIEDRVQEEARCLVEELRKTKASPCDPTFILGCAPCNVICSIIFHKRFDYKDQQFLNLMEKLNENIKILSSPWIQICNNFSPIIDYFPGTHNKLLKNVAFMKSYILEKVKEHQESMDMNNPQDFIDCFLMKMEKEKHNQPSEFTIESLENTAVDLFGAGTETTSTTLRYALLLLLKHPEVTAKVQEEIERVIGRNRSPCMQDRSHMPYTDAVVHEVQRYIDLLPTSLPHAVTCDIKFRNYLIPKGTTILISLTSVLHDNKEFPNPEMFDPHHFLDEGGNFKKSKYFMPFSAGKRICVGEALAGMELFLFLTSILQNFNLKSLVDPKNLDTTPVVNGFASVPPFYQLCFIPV
# CYP2C9 activ: increases human cytochrome P450 2C9 activity | recombinant CYP2C9, luciferin-H conversion, luminescence; hits give high values; factor 1 = untreated enzyme, 0 = blocked | activation factor at 5 µM | hit rate 1.4% among 96,000 | AID 1024;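 active = activation factor of 2 or more for CYP2C9 at a 5 µM dose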;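 also: 0 = sulfaphenazole-blocked wells and 1 = vehicle-only wells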
# The depositor's hits bear a star; · = not tested or not shown.
SMILES,Ecoli tolC,E coli WT exp,CYP2C19 inhib,CYP2C19 act,CYP2C9 inh,CYP2C9 activ
CCOC(=O)c1sc(NC(=S)NC(=O)CC(C)C)cc1C,·,-14.0,-8.2,1.1,-8.1,1.1
Cc1ccc(C)c(NC(=O)CN(C)S(=O)(=O)c2ccc(F)cc2)c1,-19.7,-3.0,16.4,0.8,-84.6,1.8
COc1ccc(N2CCN(C(=O)CCNS(=O)(=O)c3ccc4c(c3)CCC(=O)N4)CC2)cc1,2.7,-10.0,·,·,·,·
CC1CCN(c2oc(Cc3cccc4ccccc34)nc2C#N)CC1,48.2,-11.0,93.2*,0.1,76.3*,0.2
CCOCCCNC(=O)CN1CCN(c2ccc(F)cc2)CC1,-21.6,17.0,6.2,0.9,-14.3,1.1
O=[N+]([O-])c1cc2c(cc1/C=N/n1c(-c3ccccc3)n[nH]c1=S)OCO2,·,-7.0,5.5,0.9,12.2,0.9
Cc1oc(-c2ccccc2F)nc1CS(=O)(=O)CC(=O)N1CCN(c2ccccc2)CC1,·,-3.0,60.4*,0.4,64.8*,0.4
CCC(=O)N1CCc2cc(S(=O)(=O)CCC(=O)NCc3cccs3)ccc21,-21.2,-3.0,1.6,1,4.2,1
CCOC(=O)c1c(NC(=O)C2c3ccccc3Oc3ccccc32)sc(C(C)=O)c1C,·,-13.0,47.6,0.5,94.4*,0.1
C=CCn1c(-c2ccccc2)n[nH]c1=S,1.4,8.0,·,·,·,·
CCOC(=O)Cc1csc(SCc2nc3sc4c(c3c(=O)[nH]2)CCC4)n1,·,-9.0,17.7,0.8,36.2,0.6
COc1ccc(OCCCC(=O)Nc2cc([N+](=O)[O-])ccc2C)cc1,·,-7.0,18.8,0.8,-155.2,2.6*
CC(=O)c1ccc(NC(=O)CSC(C)C)cc1,-5.5,11.0,9.4,0.9,5.9,0.9
COc1ccc(OC)c(NC(=O)c2ccc(-n3cccn3)nc2)c1,·,-6.0,3.2,1,-25.0,1.3
Cc1ccc(NC(=S)NNc2ncc(C(F)(F)F)cc2Cl)c(C)c1,·,23.0,67.2*,0.3,-58.2,1.6
CC(C)(C)C(=O)N1CCc2cc(-c3csc(N)n3)ccc21,·,4.0,19.1,0.8,19.9,0.8
Cc1nc(NC2=NCN(Cc3cccnc3)CN2)nc2c(C)cccc12,-18.4,·,-11.1,1.1,-15.4,1.2
C[C@@H]1C[C@H](Nc2ccccc2)c2ccccc2N1C(=O)c1cccnc1,17.4,4.0,83.9*,0.2,38.5,0.6
CC(C)NC(=O)CC(c1ccccc1)c1cc(Br)ccc1O (stereo not given),·,6.0,95.1*,0,89.6*,0.1
COc1ccc(C(=O)n2nc(-c3ccccc3)nc2SC)cc1,·,-11.0,30.6,0.7,11.0,0.9
CCCn1c2ccccc2c2nnc(SCC(=O)Nc3nnc(CC(=O)OCC)s3)nc21,·,-4.0,94.6*,0.1,98.4*,0
CC(Sc1ccsc1[N+](=O)[O-])C(=O)NCCc1ccc(Cl)cc1 (stereo not given),·,-9.0,57.3*,0.4,69.5*,0.3
Brc1ccc(-c2cnc(-c3cccs3)o2)cc1,-0.3,2.0,31.0,0.7,59.0*,0.4
CC1CCN(S(=O)(=O)c2ccc(NC(=O)CCN3C(=O)c4ccccc4C3=O)cc2)CC1,·,0.0,62.4*,0.4,94.4*,0.1
Cc1cccc(NC(=O)c2cccc(N3C(=O)C4C5CCC(C5)C4C3=O)c2)c1C (stereo not given),·,-4.0,-12.4,1.1,0.1,1
SMILES,Ecoli tolC,E coli WT exp,CYP2C19 inhib,CYP2C19 act,CYP2C9 inh,CYP2C9 activ
CCc1nnc(NC(=O)CSc2nnc(-c3cc4ccccc4cc3O)n2CCOC)s1,21.3,8.0,11.2,0.9,53.7*,0.5
COC(=O)C1=C(C)NC(=O)CC1c1cc(Br)ccc1F (stereo not given),-3.9,-10.0,27.3,0.7,31.7,0.7
COc1ccc(OC)c(S(=O)(=O)N2c3cc(F)ccc3CCC2C)c1 (stereo not given),57.3,-1.0,87.8*,0.1,60.8*,0.4
CC1(C)CC(=O)c2cc(OCC(=O)N3CCCCCC3)ccc2O1,·,6.0,0.1,1,-2.9,1
Nc1cc(N)cc(-c2nc3ccccc3[nH]2)c1,2.7,6.0,9.3,0.9,15.0,0.8
COc1ccc(-c2cc3nc(C4CCN(C(=O)OC(C)(C)C)CC4)c(C(=O)O)cn3n2)cc1,23.3,4.0,-5.0,1.1,75.3*,0.2
COC(=O)COc1ccc(S(=O)(=O)N2CCOCC2)cc1C,-8.7,2.0,17.5,0.8,-10.6,1.1
CCNC(=O)CN(c1ccccc1)S(=O)(=O)c1ccc(Cl)cc1,·,-6.0,68.9*,0.3,33.1,0.7
COC(=O)C1=C(N)Oc2cc(C)[nH]c(=O)c2C1c1cccnc1 (stereo not given),·,-2.0,15.9,0.8,12.3,0.9
O=C(Cn1cnc2ccc(Br)cc2c1=O)c1cccs1,·,-5.0,77.9*,0.2,52.2*,0.5
CCCC1(c2ccccc2)NC(=O)N(CC(=O)c2[nH]c(C)c(C(=O)OCC)c2C)C1=O (stereo not given),23.1,-1.0,94.5*,0.1,97.5*,0
O=C(NC12CC3CC(CC(C3)C1)C2)C1=COCCO1,-1.7,5.0,43.2,0.6,5.7,0.9
COC(=O)c1[nH]c2ccc(C)cc2c1NC(=O)CN1CCCCC1C (stereo not given),5.8,·,·,·,·,·
COc1ccccc1CNC(=O)C1CCCN(S(=O)(=O)c2c(C)[nH]c(=O)[nH]c2=O)C1 (stereo not given),-20.8,4.0,-8.5,1.1,8.3,0.9
CC(C(=O)NC1CCCC1)N(C(=O)c1ccc(-c2ccccc2)[nH]1)c1ccccc1F (stereo not given),·,-12.0,69.5*,0.3,61.2*,0.4
O=C1C(C=Nc2ccccc2O)=C(O)c2ccccc21,-2.9,-2.0,4.7,1,16.4,0.8
Cc1sc(NC(=O)CSc2nnc3scc(-c4ccccc4)n23)c(C#N)c1C,-27.8,-6.0,9.7,0.9,-13.0,1.1
Cc1ccccc1NC(=O)CSc1nc(N)c(C#N)c(-c2cccs2)c1C#N,12.2,-2.0,61.5*,0.4,52.6*,0.5
Cc1cccc(NC(=O)c2nc(-c3ccccc3)n(-c3ccccc3)n2)c1C,·,-16.0,20.2,0.8,31.7,0.7
CC1CC(C)(C)N2C(=O)C3(Nc4ccccc4S3)c3cccc1c32 (stereo not given),·,-9.0,52.3*,0.5,43.7,0.6
C=CCn1c(Cc2c[nH]c3ccccc23)n[nH]c1=S,-3.1,10.0,62.2*,0.4,31.8,0.7

# Screening data deposited in PubChem BioAssay by several laboratories.
